Measurements: ChEMBL document CHEMBL1671740, “Increased temperature enhances the antimicrobial effects of daptomycin, vancomycin, tigecycline, fosfomycin, and cefamandole on staphylococcal biofilms” (2010)
Converted amounts (≈) assume the structure as drawn. The source made the active and inactive calls. The rule behind the calls is not given here.

Tests used:
[1] = test system: Staphylococcus epidermidis; test: Antimicrobial activity against Staphylococcus epidermidis DSM3269 by […]; format: functional
Staphylococcus aureus [2] = test: Antimicrobial activity against Staphylococcus aureus ATCC 29213 administered as powder at 45 degC after 24 hrs; format: functional; conditions: ATCC 29213, 24 h
In short: (§1)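 Antimicrobials, as powder or in solution as used for MIC testing, held at 45°C for 1 and 24 h in three independent experiments. MICs were then determined by the CLSI microtiter plate method in cation-adjusted Mueller-Hinton medium, with MHB containing 50 μg/ml calcium for daptomycin. Values are median (range) […] in mg/liter.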

Staphylococcus aureus [3] = test: Antimicrobial activity against Staphylococcus aureus ATCC 29213 by […]; format: functional
[4] = test system: Staphylococcus epidermidis; test: Antimicrobial activity against Staphylococcus epidermidis isolate KO8 isolated from healthy human skin by […]; format: functional
Staphylococcus [5] = test: Antimicrobial activity against coagulase-negative Staphylococcus isolated from human preoperative skin by […]; format: functional
Staphylococcus aureus [6] = test: Antimicrobial activity against Staphylococcus aureus isolated from human preoperative skin by […]; format: functional
Staphylococcus aureus [7] = test: Antimicrobial activity against Staphylococcus aureus isolated from human prosthetic joint infection site by […]; format: functional
Staphylococcus [8] = test: Antimicrobial activity against coagulase-negative Staphylococcus isolated from human prosthetic joint infection site by […]; format: functional
[9] = test system: Staphylococcus epidermidis; test: Antimicrobial activity against Staphylococcus epidermidis isolate OR1 treated in solution at 45 degC after 24 hrs; format: functional; conditions: isolate OR1, 24 h; in short: as §1
Staphylococcus [10] = test: Antimicrobial activity against Staphylococcus isolates biofilms assessed as decrease in bacterial load at 100 mg/litre at ambient temperature of 35 degC after 24 hrs relative to baseline; format: functional
In short: (§2)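 24-h static biofilms of the staphylococcal isolates were exposed to drug for 24 h at 35, 40 or 45°C. Biofilms were not fixed but scraped off and resuspended in MHB, then serially diluted and 0.1 ml plated on blood agar, read after 48 h at 35°C in ambient air. Done in duplicate as mean log10 CFU/ml; log reduction was taken versus untreated biofilm.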

Staphylococcus [11] = test: Antimicrobial activity against Staphylococcus isolates biofilms assessed as decrease in bacterial load at 25 mg/litre at ambient temperature of 45 degC after 24 hrs relative to baseline; format: functional; in short: as §2
Staphylococcus [12] = test: Antimicrobial activity against Staphylococcus isolates biofilms assessed as decrease in bacterial load at 100 mg/litre at ambient temperature of 40 degC after 24 hrs relative to baseline; format: functional; in short: as §2
Staphylococcus [13] = test: Antimicrobial activity against Staphylococcus isolates biofilms assessed as decrease in bacterial load at 100 mg/litre at ambient temperature of 45 degC after 24 hrs relative to baseline; format: functional; in short: as §2
Staphylococcus [14] = test: Antimicrobial activity against Staphylococcus isolates biofilms assessed as change in optical density ratio of biofilms at 1 mg/litre at ambient temperature of 35 degC after 24 hrs relative to baseline; format: functional
In short: (§3)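 Static microtiter biofilms of 34 clinical S. aureus and CoNS isolates from orthopedic implant infections or preoperative skin, plus reference strains. Inoculum was McFarland 0.5 diluted 1:100 in calcium-supplemented MHB, grown 24 h at 35°C in ambient air. Established biofilms were exposed to drug for 24 h at 35, 40 or 45°C, then formalin-fixed and stained with 1% crystal violet for 5 min, and OD read at 550 nm in quadruplicate.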

Staphylococcus [15] = test: Antimicrobial activity against Staphylococcus isolates biofilms assessed as change in optical density ratio of biofilms at 5 mg/litre at ambient temperature of 35 degC after 24 hrs relative to baseline; format: functional; in short: as §3
Staphylococcus [16] = test: Antimicrobial activity against Staphylococcus isolates biofilms assessed as change in optical density ratio of biofilms at 25 mg/litre at ambient temperature of 35 degC after 24 hrs relative to baseline; format: functional; in short: as §3
Staphylococcus [17] = test: Antimicrobial activity against Staphylococcus isolates biofilms assessed as change in optical density ratio of biofilms at 1 mg/litre at ambient temperature of 40 degC after 24 hrs relative to baseline; format: functional; in short: as §3
Staphylococcus [18] = test: Antimicrobial activity against Staphylococcus isolates biofilms assessed as change in optical density ratio of biofilms at 5 mg/litre at ambient temperature of 40 degC after 24 hrs relative to baseline; format: functional; in short: as §3
Staphylococcus [19] = test: Antimicrobial activity against Staphylococcus isolates biofilms assessed as change in optical density ratio of biofilms at 25 mg/litre at ambient temperature of 40 degC after 24 hrs relative to baseline; format: functional; in short: as §3
Staphylococcus [20] = test: Antimicrobial activity against Staphylococcus isolates biofilms assessed as change in optical density ratio of biofilms at 1 mg/litre at ambient temperature of 45 degC after 24 hrs relative to baseline; format: functional; in short: as §3
Staphylococcus [21] = test: Antimicrobial activity against Staphylococcus isolates biofilms assessed as change in optical density ratio of biofilms at 5 mg/litre at ambient temperature of 45 degC after 24 hrs relative to baseline; format: functional; in short: as §3
Staphylococcus [22] = test: Antimicrobial activity against Staphylococcus isolates biofilms assessed as change in optical density ratio of biofilms at 25 mg/litre at ambient temperature of 45 degC after 24 hrs relative to baseline; format: functional; in short: as §3
Staphylococcus [23] = test: Antimicrobial activity against Staphylococcus isolates biofilms assessed as decrease in bacterial load at 1 to 25 mg/litre at ambient temperature of 30 to 45 degC after 24 hrs relative to baseline; format: functional, organism-based; conditions: in the assay text read “35 to 45 degC” for “30 to 45 degC”; in short: as §2

Work on CCCCCCCCCC(=O)N[C@@H](Cc1c[nH]c2ccccc12)C(=O)N[C@H](CC(N)=O)C(=O)N[C@@H](CC(=O)O)C(=O)N[C@@H]1C(=O)NCC(=O)N[C@@H](CCCN)C(=O)N[C@@H](CC(=O)O)C(=O)N[C@H](C)C(=O)N[C@@H](CC(=O)O)C(=O)NCC(=O)N[C@H](CO)C(=O)N[C@@H]([C@H](C)CC(=O)O)C(=O)N[C@@H](CC(=O)c2ccccc2N)C(=O)O[C@@H]1C yielded an MIC [1] of 0.25 µg/mL (≈ 0.154 µM), an MIC (Staphylococcus aureus [2]) of 0.5 µg/mL (≈ 0.309 µM) and an MIC (Staphylococcus aureus [3]) of 0.125 µg/mL (≈ 0.0771 µM). For the same compound, the MIC [4] was 0.25 µg/mL (≈ 0.154 µM), the MIC (Staphylococcus [5]) was 0.25 µg/mL (≈ 0.154 µM) and the MIC (Staphylococcus aureus [6]) was 0.125 µg/mL (≈ 0.0771 µM). For the same compound, the MIC (Staphylococcus aureus [7]) was 0.125 µg/mL (≈ 0.0771 µM), the MIC (Staphylococcus [8]) was 0.125 µg/mL (≈ 0.0771 µM) and the MIC [9] was 1 µg/mL (≈ 0.617 µM). The “fold change (FC)” value (Staphylococcus [10]) was 2, the “fold change (FC)” value (Staphylococcus [11]) was 1.2 and the “fold change (FC)” value (Staphylococcus [12]) was 3.6. The “fold change (FC)” value (Staphylococcus [13]) was 3.3.

Compound CN(C)c1cc(NC(=O)CNC(C)(C)C)c(O)c2c1C[C@H]1C[C@H]3[C@H](N(C)C)C(O)=C(C(N)=O)C(=O)[C@@]3(O)C(O)=C1C2=O [TIGECYCLINE] has an MIC [1] of 0.5 µg/mL (≈ 0.854 µM), an MIC (Staphylococcus aureus [2]) of 1 µg/mL (≈ 1.71 µM) and an MIC (Staphylococcus aureus [3]) of 0.06 µg/mL (≈ 0.102 µM). For the same compound, the MIC [4] was 0.125 µg/mL (≈ 0.213 µM), the MIC (Staphylococcus [5]) was 0.03 µg/mL (≈ 0.0512 µM) and the MIC (Staphylococcus aureus [6]) was 0.06 µg/mL (≈ 0.102 µM). The MIC (Staphylococcus aureus [7]) was 0.125 µg/mL (≈ 0.213 µM), the MIC (Staphylococcus [8]) was 0.06 µg/mL (≈ 0.102 µM) and the MIC [9] was 2 µg/mL (≈ 3.41 µM). The Ratio (Staphylococcus [14]) was 0.98, the Ratio (Staphylococcus [15]) was 0.99 and the Ratio (Staphylococcus [16]) was 1.12. The Ratio (Staphylococcus [17]) was 1.31, the Ratio (Staphylococcus [18]) was 1.1 and the Ratio (Staphylococcus [19]) was 0.83. For the same compound, the Ratio (Staphylococcus [20]) was 0.93, the Ratio (Staphylococcus [21]) was 0.86 and the Ratio (Staphylococcus [22]) was 1.32. The Activity (Staphylococcus [10]) was “inactive” and the Activity (Staphylococcus [23]) was “inactive”.
